Screens from PubChem.
IMP-1 inh = inhibitors of Pseudomonas aeruginosa IMP-1 metallo-beta-lactamase. purified IMP-1, nitrocefin hydrolysis, epi-absorbance fluorescence. inhibition, % at 5.6 µM. hit rate 0.45% among 290,000;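 active means inhibition above the mean plus 3 SD of all compounds in the same screening run, cut at about 4.5% in these data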;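 further: 0% = IMP-1 with DMSO and 100% = DMSO wells lacking enzyme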
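System: purified recombinant IMP-1 beta-lactamase. Medium: Zinc- and detergent-supplemented HEPES buffer, pH 7.1. Compound: one 5.6 µM dose […]. Schedule: 15 min preincubation plus 25 min reaction at 25 °C. Technique: Epi-absorbance fluorescence, 480 nm excitation, 530 nm emission.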
VIM-2 inh = blocks Pseudomonas aeruginosa VIM-2 metallo-beta-lactamase. purified VIM-2, nitrocefin hydrolysis, epi-absorbance fluorescence. inhibition, % at 5.6 µM. hit rate 0.89% among 290,000. AID 1527;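 active means inhibition above the mean of all tested compounds plus 3 SD, cutoff set per screening run, cut at about 7.5% in these data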;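 further: red hydrolysis product quenches plate fluorescence so inhibitors raise well fluorescence; 0% = enzyme with DMSO and 100% = DMSO without enzyme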
697 NFkB inh = inhibitors of the PMA/ionomycin-induced NF-kB reporter in 697 B cells. inhibition, % at 4 µM. 697 B-cell NF-kB luciferase reporter, 16 h. hit rate 0.33% among 330,000. AID 435022; in the data active means inhibition above about 35%
aSyn UTR inh = MLPCN primary screen, SNCA 5' untranslated region; alpha-synuclein 5'UTR reporter, inhibitor activity; hit rate 0.82% among 300,000; inhibition, % (tested at 7.5 µM); in the data active means inhibition above about 60%;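 further: H4 neuroglioblastoma cells stably carrying SNCA 5'UTR luciferase fusion; 0% = DMSO wells and 100% = positive control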
Mdm2 MdmX PPI = disrupts the human Mdm2-MdmX interaction; O15151+Q00987; SaOS-2 split-luciferase Mdm2/MdmX complementation, luminescence; hit rate 3% among 330,000; inhibition, % at 8 µM;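 active means inhibition of at least 50% at 8 µM in the primary screen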
Target sequence (O15151 whole entry, looked up): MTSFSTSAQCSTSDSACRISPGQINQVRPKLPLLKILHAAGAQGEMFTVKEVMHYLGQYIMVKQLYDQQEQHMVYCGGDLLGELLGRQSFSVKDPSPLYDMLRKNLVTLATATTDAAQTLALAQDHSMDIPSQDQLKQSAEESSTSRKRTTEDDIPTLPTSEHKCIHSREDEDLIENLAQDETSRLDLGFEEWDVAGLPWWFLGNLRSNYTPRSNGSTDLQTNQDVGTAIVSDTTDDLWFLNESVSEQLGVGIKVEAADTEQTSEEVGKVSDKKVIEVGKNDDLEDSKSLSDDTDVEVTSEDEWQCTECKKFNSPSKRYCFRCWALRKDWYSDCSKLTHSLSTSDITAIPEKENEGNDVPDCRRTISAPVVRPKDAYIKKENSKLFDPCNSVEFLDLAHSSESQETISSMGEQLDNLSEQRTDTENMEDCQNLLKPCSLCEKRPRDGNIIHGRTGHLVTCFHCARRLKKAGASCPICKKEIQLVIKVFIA
Target sequence (Q00987 whole entry, looked up): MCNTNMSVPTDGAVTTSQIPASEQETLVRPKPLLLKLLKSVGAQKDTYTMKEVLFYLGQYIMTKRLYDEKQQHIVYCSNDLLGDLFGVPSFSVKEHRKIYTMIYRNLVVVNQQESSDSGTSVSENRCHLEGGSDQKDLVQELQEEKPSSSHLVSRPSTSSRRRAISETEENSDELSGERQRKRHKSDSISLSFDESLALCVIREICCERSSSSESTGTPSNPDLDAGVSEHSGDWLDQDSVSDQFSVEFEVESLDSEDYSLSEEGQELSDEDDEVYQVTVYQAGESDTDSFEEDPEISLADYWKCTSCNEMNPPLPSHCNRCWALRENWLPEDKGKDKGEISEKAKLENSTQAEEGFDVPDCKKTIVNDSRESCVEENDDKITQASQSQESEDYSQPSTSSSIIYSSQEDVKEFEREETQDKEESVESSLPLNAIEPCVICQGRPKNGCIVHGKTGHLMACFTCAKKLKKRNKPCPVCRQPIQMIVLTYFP
Jurkat NFkB inh = inhibitors of the PMA/ionomycin-induced NF-kB reporter in Jurkat cells | PMA/ionomycin-induced NF-kB luciferase reporter, luminescence | inhibition, % at 4 µM | hit rate 0.53% among 330,000; in the data active means inhibition above about 50%
Starred values were filed as active, the others as inactive; · = no result given. An excerpt weighted towards active compounds, which were near 4.7% of everything screened.

SMILES | IMP-1 inh | VIM-2 inh | 697 NFkB inh | aSyn UTR inh | Mdm2 MdmX PPI | Jurkat NFkB inh
Cc1cnnc2c1-c1nonc1CC2 | 4.5* | -2 | 4 | 0 | 0 | -17
Cc1cc(C)cc(NC(=O)Cn2nnc(C(=O)NCCc3ccccc3)c2N)c1 | 0 | 0 | 10 | 30 | 2 | -1
CCSc1nc(NCCN(C)C)c2c3c(sc2n1)COC(C)(CC)C3 (stereo unspecified) | -3 | 8.5* | -28 | 16 | 23 | 3
Cc1cccc(Oc2ccc(N)cc2)c1 | 3 | -1 | -34 | 2 | -29 | 8
CC(C)N1CC(O)=C(c2nc3ccccc3c(=O)[nH]2)C1=N | -4 | 10* | 10 | -75 | 1 | -7
Cn1c(=O)cc2c3c(c(N4CCCCC4)ccc31)C(=O)c1ccccc1-2 | 1 | 10* | 12 | -25 | 21 | 7
COCCN(CC(=O)Nc1cccc(C)c1C)C(=O)CN1C(=O)NC2(CCCCC2)C1=O | · | · | 16 | · | 0 | -1
CCOC(=O)CC1C(=O)NCCN1C1CCCC1 (stereo unspecified) | -4 | -3 | 8 | -2 | -22 | 10
CCNC(=S)N/N=C1\C(=O)c2cccc3cccc1c23 | -6 | -2 | 7 | -21 | 24 | -3
COc1ccc(/C=N/NC(=O)c2ccncc2)cc1COc1ccc(NC(C)=O)cc1 | -3 | -2 | 18 | 80* | 18 | 28
CCOC(=O)c1c(NC(=O)CN2C(=O)CN(C)C2=O)sc(C)c1C | 11* | 3 | -9 | 23 | 37 | 7
C=CCn1cnc2c(c1=O)c1nc3ccccc3nc1n2-c1ccc(C)cc1 | -2 | 0 | 18 | 10 | -3 | 12
C(=Nc1cccc2c(N=Cc3ccco3)cccc12)c1ccco1 | 16* | -1 | -2 | -8 | 27 | 17
O=C(O)c1ccc(N/N=C/C=C/c2ccccc2[N+](=O)[O-])cc1 | -3 | 3 | -133 | -127 | -20 | -67
Cc1ccc(NC(=O)CCN2C(=O)C3C4CCC(C4)C3C2=O)cc1Cl (stereo unspecified) | -5 | -1 | -1 | -25 | 21 | -17
O=C(O)c1cccc2cc(-c3ccccc3)oc(=O)c12 | 4.8* | 5 | 2 | -6 | -31 | 10
O=C(NCCCN1CCCC1)c1ccc2c(c1)N(Cc1ccccc1F)C(=O)c1ccccc1S2=O (stereo unspecified) | -3 | -3 | -16 | 3 | 5 | 2
CC1CCCC(C)N1C(=O)c1ccc(S(=O)(=O)NCc2ccco2)cc1 (stereo unspecified) | 3 | 2 | -14 | -8 | 8 | 13
O=C1c2ccccc2C(=O)N1CCCCN(C(=O)c1ccc([N+](=O)[O-])cc1)c1ccc(Cl)cc1 | 37* | 1 | 0 | 14 | -6 | -1
COc1cc(/C=C/C(=O)OCC(=O)NCc2ccc(F)cc2)ccc1O | · | · | -2 | · | 48 | 35
Nc1cn(C2OC(CO)C(O)C2O)c(=O)[nH]c1=O (stereo unspecified) | 6.3* | -1 | -4 | -13 | -4 | -12
O=C(CC(C(=O)O)c1cccc(Cl)c1)c1ccccc1 (stereo unspecified) | 0 | 11* | 0 | 4 | 18 | 20
Nc1c(C(=O)NCc2ccccc2)sc2nc(N3CCOCC3)c3c(c12)CCCC3 | -1 | 2 | -30 | 65* | 17 | -5
COc1ccc(-c2ccc3nnc(SCC(N)=O)n3n2)cc1 | -3 | 0 | -22 | 11 | 13 | -6
Cc1csc(NC(=O)c2ccc(Cl)cc2[N+](=O)[O-])n1 | 0 | -3 | -63 | -92 | -62 | -44
SMILES | IMP-1 inh | VIM-2 inh | 697 NFkB inh | aSyn UTR inh | Mdm2 MdmX PPI | Jurkat NFkB inh
Cc1cc(C)c(S(=O)(=O)N2CCOC2CNC(=O)C(=O)NCCCn2ccnc2)c(C)c1 (stereo unspecified) | 7.0* | -2 | 6 | 10 | -13 | 3
CCCC[n+]1ccn(C2=C([O-])c3ccccc3C(=O)/C2=N\S(=O)(=O)c2ccc(Cl)cc2)c1 | -6 | -2 | -5 | 66* | 34 | 7
CCN(CC(=O)NC1CCCC1)S(=O)(=O)c1ccc(F)cc1 | -2 | -2 | 12 | -2 | 6 | 0
O=C(Nc1ccc2c(c1)OCCO2)NC1(C(F)(F)F)Oc2ccccc2O1 | 0 | -1 | -35 | 62* | 13 | 22
O=C(Nc1ccccc1)Nc1nnc(-c2ccccc2)o1 | -2 | -1 | -19 | -63 | 11 | -3
CN(C)c1ccc(/C=N/Nc2ccc(-n3ccnc3)nn2)cc1 | -2 | 8.2* | -44 | -2 | -8 | -19
COc1ccc(-c2cc(C(F)(F)F)nc(S(=O)(=O)CCCC(=O)Nc3cccnc3Cl)n2)cc1OC | -1 | -2 | · | · | · | ·
COc1ccc(OC)c(/C=N/NC2=NS(=O)(=O)c3ccccc32)c1 | -4 | -3 | -11 | 19 | -8 | 1
O=C(CSc1n[nH]c(-c2ccccn2)n1)Nc1ccccc1F | -4 | 9.6* | 9 | 2 | 35 | 22
Oc1ccc(Cl)cc1CNc1ccc(Br)cn1 | -1 | 0 | -57 | -142 | -145 | -58
Cc1c(NC(=O)CSc2nc(-c3ccco3)cc(C(F)(F)F)n2)c(=O)n(-c2ccccc2)n1C | -3 | -2 | 18 | 19 | 1 | -6
CC1C(=NO)C(C)C(c2ccccc2)NC1c1ccccc1 (stereo unspecified) | -2 | -3 | 19 | 20 | -18 | -18
O=C(/C(N=Nc1cccc(C(F)(F)F)c1)=C(/O)c1cccs1)C(F)(F)F | -3 | -3 | -113 | -62 | 40 | -59
O=C(NCCNc1ccc2ccccc2c1)c1cccn2c(=O)c3sccc3nc12 | -3 | 8.1* | -7 | 22 | -2 | 21
CCN(CC(=O)NCc1cccs1)C(=O)COc1ccc(C(C)=O)cc1 | · | · | 2 | · | 18 | 1
CCSc1nc(N)c(C#N)c(-c2ccco2)c1C#N | 4.5* | 4 | -7 | 36 | 10 | 12
O=S(=O)(Nc1nc2ccccc2nc1N1CCc2ccccc2C1)c1ccc(Cl)cc1 | -1 | 0 | -141 | 86* | -40 | -137
COc1ccc(-c2nnc3ccc(SC)nn23)cc1 | -4 | 8.2* | -1 | -24 | 14 | 0
Cc1ccc2nc(Cl)c(-c3ccccc3)cc2c1 | · | · | -37 | 74* | -3 | -19
Cc1c(CNC2CCCC2)c(C(=O)O)c(C)n1Cc1ccccc1 | -1 | 1 | -7 | 26 | 2 | 0
CCc1ccc(C(=O)NNC(=O)C2CSC3(C)CCC(=O)N23)cc1 (stereo unspecified) | · | · | 16 | 1 | -8 | 18
Cc1cc(NC(=O)CSc2nnnn2Cc2ccccc2)no1 | 1 | -6 | 8 | 5 | -2 | -6
Cn1c(C(=O)Nc2ccc3c(c2)OCCO3)cc2c(=O)n(C)c3ccccc3c21 | -5 | -2 | 9 | -5 | 36 | -5
CCOc1cc(CNc2ccc(N3CCOCC3)cc2)cc(Br)c1OCC | -4 | -4 | -37 | 12 | -4 | 18
